In ChEMBL document CHEMBL1130391, “Novel agonists of 5HT2C receptors. Synthesis and biological evaluation of substituted 2-(indol-1-yl)-1-methylethylamines and 2-(indeno[1,2-b]pyrrol-1-yl)-1-methylethylamines. Improved therapeutics for obsessive compulsive disorder” (J Med Chem, 1997):
pEC50, pKi: −log10 of the molar value. Calls of active or inactive are those of the source. The calls are words filed in the database; no cut-off is given here.

Legend:
[1] = biological target: T1, 5-hydroxytryptamine receptor 2C (Rattus norvegicus, UniProt P08909); test: Efficacy (pEC50) was evaluated for 5-HT2C receptor-mediated stimulation of IP3 formation in vitro in choroid plexus of the rat; assay type: functional, tissue-based
T1 sequence (P08909 whole entry): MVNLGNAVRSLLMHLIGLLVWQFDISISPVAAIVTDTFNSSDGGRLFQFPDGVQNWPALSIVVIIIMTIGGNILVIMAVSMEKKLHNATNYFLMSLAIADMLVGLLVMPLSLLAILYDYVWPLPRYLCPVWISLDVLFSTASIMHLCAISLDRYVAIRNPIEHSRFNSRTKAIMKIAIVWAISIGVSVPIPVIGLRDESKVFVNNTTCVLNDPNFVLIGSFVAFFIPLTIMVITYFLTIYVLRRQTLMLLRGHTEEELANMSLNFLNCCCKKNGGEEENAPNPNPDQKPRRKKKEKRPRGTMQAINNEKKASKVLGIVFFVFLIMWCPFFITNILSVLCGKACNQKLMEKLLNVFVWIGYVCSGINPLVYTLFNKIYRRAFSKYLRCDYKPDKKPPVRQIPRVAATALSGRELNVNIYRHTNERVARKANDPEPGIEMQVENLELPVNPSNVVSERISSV
How it was run: (§1)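 Rat choroid plexus preloaded with [³H]myoinositol for 1 h at 37 °C in oxygenated Krebs. LiCl 10 mM and pargyline 10 µM added, then compound 10 min later. Six concentrations, top 0.1 mM, incubated 0.5 h at 37 °C. Stopped with HClO₄/EDTA, then IP₃ isolated. Three measures per point. Intrinsic activity is the maximum relative to 10 µM 5HT.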

[2] = biological target: T2, 5-hydroxytryptamine receptor 2C (Rattus norvegicus) (UniProt P08909); test: Induction of penile erection in rats following p.o. administration, indicative of 5-HT 2c receptor activation; assay type: functional, organism-based
T2 sequence (whole entry): T1 sequence (P08909 whole entry)
How it was run: (§2)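 Male erection counts in RORO rats, 8 per dose, over 45 min. Drug is given in 0.3% Tween-80 in saline, sc at 5 mL/kg or orally at 10 mL/kg. Vehicle controls are included, and doses are expressed as salt weight. ED₅₀ by probit analysis, or the approximate dose at which half the rats respond.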

[3] = biological target: 5-hydroxytryptamine receptor 2A (Homo sapiens, UniProt P28223); test: Binding affinity against human 5-hydroxytryptamine 2A receptor using displacement of [3H]5-HT
Sequence of 5-hydroxytryptamine receptor 2A (P28223 whole entry): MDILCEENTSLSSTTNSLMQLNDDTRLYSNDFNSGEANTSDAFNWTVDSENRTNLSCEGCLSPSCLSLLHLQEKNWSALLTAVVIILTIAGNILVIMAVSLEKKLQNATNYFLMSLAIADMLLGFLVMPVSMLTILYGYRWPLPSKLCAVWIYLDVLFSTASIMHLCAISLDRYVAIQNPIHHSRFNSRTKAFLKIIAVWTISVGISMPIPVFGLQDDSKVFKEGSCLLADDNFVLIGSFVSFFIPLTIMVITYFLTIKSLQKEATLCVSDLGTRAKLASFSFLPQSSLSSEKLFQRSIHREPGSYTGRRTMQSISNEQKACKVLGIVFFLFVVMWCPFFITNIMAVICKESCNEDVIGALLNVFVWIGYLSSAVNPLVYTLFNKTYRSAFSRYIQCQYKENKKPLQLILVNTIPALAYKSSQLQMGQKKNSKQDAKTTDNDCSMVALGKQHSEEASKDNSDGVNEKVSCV

[4] = biological target: T2, 5-hydroxytryptamine receptor 2C (Rattus norvegicus); test: Induction of penile erection in rats after subcutaneous administration, indicative of 5-HT 2c receptor activation; assay type: functional, organism-based; how it was run: as §2
[5] = biological target: T2, 5-hydroxytryptamine receptor 2C (Rattus norvegicus); test: Intrinsic 5-HT 2c receptor activity as induced IP3 turnover in vitro in rat choroid plexus; assay type: functional, tissue-based; how it was run: as §1
[6] = biological target: T3, 5-hydroxytryptamine receptor 2C (Homo sapiens, UniProt P28335); test: Binding affinity against human 5-hydroxytryptamine 2C receptor using displacement of [3H]DOB
T3 sequence (P28335 whole entry): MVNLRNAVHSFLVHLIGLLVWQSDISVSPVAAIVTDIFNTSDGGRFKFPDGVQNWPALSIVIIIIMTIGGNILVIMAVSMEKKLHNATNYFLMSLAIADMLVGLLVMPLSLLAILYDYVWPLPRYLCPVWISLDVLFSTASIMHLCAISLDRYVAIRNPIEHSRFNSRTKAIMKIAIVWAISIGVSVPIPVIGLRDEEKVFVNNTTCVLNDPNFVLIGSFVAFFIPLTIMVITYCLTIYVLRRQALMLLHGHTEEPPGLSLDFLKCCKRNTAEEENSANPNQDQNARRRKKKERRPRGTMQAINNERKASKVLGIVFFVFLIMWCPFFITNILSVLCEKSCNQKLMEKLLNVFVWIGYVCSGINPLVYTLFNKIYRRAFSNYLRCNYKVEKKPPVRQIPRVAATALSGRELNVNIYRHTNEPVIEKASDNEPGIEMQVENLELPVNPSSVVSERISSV

Rattus norvegicus [7] = test: Compound was tested in schedule induced polydipsia in rats expressed as %maximum suppression at minimum effective dose of 10 mg/kg intraperitoneally; assay type: functional; details: route intraperitoneal
Rattus norvegicus [8] = test: Compound was tested in schedule induced polydipsia in rats expressed as %maximum suppression at minimum effective dose of 3 mg/kg intraperitoneally; assay type: functional; details: route intraperitoneal
[9] = biological target: T2, 5-hydroxytryptamine receptor 2C (Rattus norvegicus); test: Efficacy (pEC50) was evaluated for 5-HT2C receptor-mediated stimulation of IP3 formation in vitro in choroid plexus of the rat; inactive; assay type: functional, tissue-based; how it was run: as §1
Rattus norvegicus [10] = test: Compound was tested in schedule induced polydipsia in rats expressed as %maximum suppression at minimum effective dose of 30 mg/kg intraperitoneally; assay type: functional; details: route intraperitoneal
Rattus norvegicus [11] = test: Compound was tested in schedule induced polydipsia in rats expressed as %maximum suppression at minimum effective dose of 1 mg/kg intraperitoneally; assay type: functional; details: route intraperitoneal
[12] = biological target: T2, 5-hydroxytryptamine receptor 2C (Rattus norvegicus); test: The compound was tested for induction of penile erection in rats after peroral administration; Inactive; assay type: functional, organism-based; how it was run: as §2

Row | Compound | pEC50 [1] | ED50 [2] [mg/kg] | pKi [3] | ED50 [4] [mg/kg] | Efficacy [5] | pKi [6] | Max suppression (Rattus norvegicus [7]) [%] | Max suppression (Rattus norvegicus [8]) [%] | Log EC50 [9] | Max suppression (Rattus norvegicus [10]) [%] | Max suppression (Rattus norvegicus [11]) [%] | ED50 [12]
1 | Cc1ccc2ccn(CC(C)N)c2c1 (stereo not given) | 5.10 | > 30 | 6.10 | 3.3 | 0.9 | 7.80 | – | – | – | – | – | –
2 | Cc1ccc2c(c1)-c1c(ccn1CC(C)N)C2(C)C (stereo not given) | 6.70 | 10 | 7.00 | 0.9 | 1 | 8.50 | -76 | – | – | – | – | –
3 | C[C@@H](N)Cn1ccc2cc(F)c(F)cc21 | 6.90 | 30 | 7.00 | 2.7 | 1 | 8.40 | – | – | – | – | – | –
4 | Cc1ccc2c(ccn2CC(C)N)c1 (stereo not given) | 5.60 | – | 6.10 | > 10 | 0.9 | 7.20 | – | – | – | – | – | –
5 | Cc1cccc2c1ccn2CC(C)N (stereo not given) | 5.60 | > 30 | 7.00 | 3.2 | 0.6 | 8.20 | – | – | – | – | – | –
6 | CC(N)Cn1ccc2cc(Cl)c(F)cc21 (stereo not given) | 6.40 | 15 | 7.40 | 1 | 1 | 8.70 | – | -88 | – | – | – | –
7 | CC(N)Cn1ccc2c1-c1cc(Cl)ccc1C2 (stereo not given) | 5.60 | > 30 | 6.70 | 2.7 | 0.8 | 8.40 | – | – | – | – | – | –
8 | CC(N)Cn1ccc2c1-c1cc(F)ccc1C2 (stereo not given) | 6.20 | > 30 | 6.70 | 1.5 | 1 | 8.50 | – | – | – | – | – | –
9 | C[C@@H](N)Cn1ccc2cc(F)c(Cl)cc21 | 5.50 | > 30 | 7.10 | 2.1 | 1 | 8.00 | – | – | – | – | – | –
10 | CC(N)Cn1ccc2ccc(F)cc21 (stereo not given) | 6.20 | > 30 | 6.60 | 0.3 | 1 | 8.40 | – | – | – | – | – | –
11 | COc1cccc2c1Cc1ccn(CC(C)N)c1-2 (stereo not given) | – | – | 5.50 | > 10 | – | 7.00 | – | – | inactive | – | – | –
12 | CNCCC(Oc1ccc(C(F)(F)F)cc1)c1ccccc1 (stereo not given) [FLUOXETINE] | – | – | – | – | – | – | – | – | – | -11 | – | –
13 | CC(N)Cc1c[nH]c2ccc(F)cc12 (stereo not given) | 6.80 | 9.9 | 7.20 | 0.8 | 0.9 | 8.00 | – | – | – | – | -96 | –
14 | C[C@H](N)Cn1ccc2c(Cl)c(F)ccc21 | 6.50 | > 30 | 7.40 | 2.7 | 1 | 8.90 | – | -97 | – | – | – | –
15 | COc1ccc2c(c1)-c1c(ccn1CC(C)N)C2(C)C (stereo not given) | 7.00 | 10 | 8.00 | 0.5 | 1 | 9.40 | – | – | – | – | -75 | –
16 | CC(N)Cn1ccc2cc(F)ccc21 (stereo not given) | 5.80 | 2.7 | 6.80 | 1 | 1 | 8.20 | – | -97 | – | – | – | –

Row | Compound | pEC50 [1] | ED50 [2] [mg/kg] | pKi [3] | ED50 [4] [mg/kg] | Efficacy [5] | pKi [6] | Max suppression (Rattus norvegicus [7]) [%] | Max suppression (Rattus norvegicus [8]) [%] | Log EC50 [9] | Max suppression (Rattus norvegicus [10]) [%] | Max suppression (Rattus norvegicus [11]) [%] | ED50 [12]
17 | COc1cccc2c1-c1c(ccn1CC(C)N)C2 (stereo not given) | 5.20 | – | 6.40 | > 10 | 0.7 | 7.90 | – | – | – | – | – | –
18 | COc1ccc2c(c1)-c1c(ccn1CC(C)N)C2 (stereo not given) | 6.40 | 11 | 6.90 | 0.6 | 1 | 9.00 | -79 | – | – | – | – | –
19 | CC(N)Cn1ccc2c1-c1cc(Br)ccc1C2 (stereo not given) | 5.60 | – | 7.00 | > 10 | 1 | 8.40 | – | – | – | – | – | –
20 | CC(N)Cn1ccc2cc(Br)ccc21 (stereo not given) | 5.70 | > 30 | 6.80 | 4 | 0.8 | 8.40 | – | – | – | – | – | –
21 | COc1cccc2c1ccn2CC(C)N (stereo not given) | 4.90 | – | – | > 10 | 0.3 | 6.90 | – | – | – | – | – | –
22 | C[C@H](N)Cn1ccc2cc(F)c(Cl)cc21 | 6.70 | 5.5 | 7.50 | 0.5 | 1 | 8.90 | -90 | – | – | – | – | –
23 | C[C@H](N)Cn1ccc2cc(F)c(F)cc21 | 6.70 | 10 | 7.00 | 0.3 | 1 | 9.00 | – | -73 | – | – | – | –
24 | COc1ccc2c(ccn2CC(C)N)c1 (stereo not given) | 5.00 | – | – | > 10 | 0.3 | 6.10 | – | – | – | – | – | –
25 | COc1ccc2c(c1)-c1c(ccn1C[C@H](C)N)C2 | 6.60 | 10 | 6.90 | 1.2 | 1 | 9.00 | – | – | – | – | -97 | –
26 | Cc1ccc2c(c1)-c1c(ccn1CC(C)N)C2 (stereo not given) | 6.30 | – | 7.20 | > 10 | 1 | 8.10 | – | – | – | – | – | –
27 | CC(N)Cn1ccc2cc(Cl)ccc21 (stereo not given) | 5.70 | > 30 | 6.70 | 2.3 | 0.9 | 8.10 | – | – | – | – | – | –
28 | C[C@@H](N)Cn1ccc2c(Cl)c(F)ccc21 | 6.10 | – | 8.00 | 3.3 | 0.9 | 8.90 | – | – | – | – | – | inactive
29 | CC(N)Cn1ccc2c(F)cccc21 (stereo not given) | 5.90 | – | 6.80 | > 10 | 0.7 | 8.10 | – | – | – | – | – | –
30 | CC(N)Cn1ccc2c1-c1cc(F)ccc1C2(C)C (stereo not given) | 6.70 | > 30 | 7.50 | 2.7 | 1 | 8.30 | – | – | – | – | – | –
31 | COc1ccc2c(c1)-c1c(ccn1C[C@@H](C)N)C2 | 5.10 | > 30 | 6.90 | 2 | 0.8 | 8.40 | – | – | – | – | – | –
32 | COc1ccc2c(c1)Cc1ccn(CC(C)N)c1-2 (stereo not given) | 5.70 | – | 6.40 | > 10 | 1 | 7.90 | – | – | – | – | – | –
